T cruzi repl: inhibitors of intracellular T. cruzi growth, primary screen, luminescence, NIH3T3 host cells | AID 1885, 2009 | T. cruzi beta-gal in NIH3T3, 90 h | 300,000 tested, 1.4% active | inhibition, % (concentration not given with the values);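 active means mean inhibition across valid replicates above about 55%, limit read from the data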;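 further: signal also drops with host cell toxicity which is not excluded here; 0% = plate median of DMSO wells and 100% = zero luminescence signal; higher percent means less beta-gal luminescence so fewer parasites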
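Incubation – ≥90 h infection period, 3 h prior cell attachment · System – NIH/3T3 fibroblasts plus reporter T. cruzi · Doses – compound pinned at 50 nL/well, DMSO · Read-out basis – percent inhibition of parasite-derived β-gal signal · Signal – luminescent β-galactosidase signal after 60 min lysis · Also added – 5000 T. cruzi trypomastigotes/well · Medium – Low-serum DMEM with 2% FBS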
NS3 helicase inh: inhibitors of HCV NS3 helicase, primary screen, biochemical, Cy5 molecular beacon fluorescence; Hepatitis C virus NS3 helicase; NS3 helicase DNA unwinding; inhibition, % at 10.9 µM; 290,000 tested, 0.56% active;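 active means inhibition above the mean of all tested compounds plus 3 SD, set per campaign, cut at about 35% in these data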;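 further: 0% = DMSO wells and 100% = thioflavine S control wells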
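test system = hepatitis C virus NS3 helicase domain fragment enzyme | reagent = annealed dual-labelled DNA beacon duplex, ATP-started | times = 1 h at 25 °C | detection = Cy5 fluorescence, 0 and 60 min reads | read-out basis = percent inhibition from t60/t0 fluorescence ratio | control set = DMSO and thioflavine S | replication = one well per compound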
FID counter: compounds displacing fluorescent DNA intercalator, primary screen, artefact control for HCV NS3 helicase inhibitor project, biochemical, FID fluorescence; inhibition, % at 7.9 µM; DNA fluorescent intercalator displacement; 290,000 tested, 0.17% active; in the data active means inhibition above about 37%;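 further: 0% = vehicle and 100% = reference compound; higher means more ethidium bromide displaced from hairpin DNA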
MEKK2 WT-MEK5: modulators of MEK5 binding to wildtype MEKK2, primary screen, biochemical, multiplex bead flow cytometry, Alexa488-MEK5 | Mitogen-activated protein kinase kinase kinase 2 (Homo sapiens), Q9Y2U5 | Alexa488-MEK5 binding to MEKK2 WT; actives lie on both sides | binding response (% of control), % at 10 µM | 290,000 tested, 1.1% active; in the data active means binding response below about 67% or above about 130%
MEKK2 mut-MEK5: MEK5 binding signal on mutant MEKK2 PB1, primary screen, biochemical, multiplex bead flow cytometry, Alexa488-MEK5. 290,000 tested, 0.35% active. percent response, % at 10 µM. Alexa488-MEK5 binding to MEKK2 mutant; in the data active means percent response above about 24%, passing the limit was not always enough
MEKK3 PB1 HTS: modulators of MEKK3-MEK5 PB1 binding, primary screen, biochemical, wildtype MEKK3, multiplex bead flow cytometry, Alexa488-MEK5; Mitogen-activated protein kinase kinase kinase 3 (Homo sapiens), Q99759; binding response (% of control), % at 10 µM; bead-based flow cytometry, Alexa488-MEK5 binding to MEKK3; actives lie on both sides; 0 = blocked by unlabeled MEK5, 100 = vehicle; 290,000 tested, 1.4% active;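 active means binding response more than 3 SD above or below the average of its plate-row segment, actives on both sides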;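 further: Alexa488 bead fluorescence after subtracting the streptavidin-only scavenger bead signal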
Target sequence (Q99759 whole entry, looked up): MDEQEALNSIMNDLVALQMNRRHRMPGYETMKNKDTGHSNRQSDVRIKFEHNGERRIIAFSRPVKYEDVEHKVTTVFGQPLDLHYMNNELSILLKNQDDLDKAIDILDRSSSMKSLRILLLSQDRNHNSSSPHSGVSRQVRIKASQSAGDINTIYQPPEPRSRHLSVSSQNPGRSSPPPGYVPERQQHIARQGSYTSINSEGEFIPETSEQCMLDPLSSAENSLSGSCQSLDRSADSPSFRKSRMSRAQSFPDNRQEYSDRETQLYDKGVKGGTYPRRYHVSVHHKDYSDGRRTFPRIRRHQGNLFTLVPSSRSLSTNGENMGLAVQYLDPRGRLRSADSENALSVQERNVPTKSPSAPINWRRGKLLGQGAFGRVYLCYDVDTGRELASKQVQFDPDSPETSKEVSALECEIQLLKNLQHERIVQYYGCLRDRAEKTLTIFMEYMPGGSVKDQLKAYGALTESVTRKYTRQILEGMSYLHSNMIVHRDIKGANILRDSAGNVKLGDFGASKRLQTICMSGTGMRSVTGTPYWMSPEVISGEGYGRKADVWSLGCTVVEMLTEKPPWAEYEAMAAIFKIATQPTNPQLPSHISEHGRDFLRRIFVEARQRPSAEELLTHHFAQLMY
* hit, by the source's call. Shown are actives, neighbours in structure and some others; about 4.1% of the full set was active somewhere.

What do the screens show for `C[C@]12CCC3c4ccc(OCC(=O)O)cc4CCC3C1CCC2=O` (some centres not stated)?
T cruzi repl: -4; NS3 helicase inh: -7; FID counter: -19; MEKK2 WT-MEK5: 106; MEKK2 mut-MEK5: 4; MEKK3 PB1 HTS: 109

How did Cc1ccccc1OCC(=O)NCC(=O)N/N=C/c1ccc(Br)o1 do in these assays?
T cruzi repl: 37; NS3 helicase inh: -1; FID counter: -21; MEKK2 WT-MEK5: 103; MEKK2 mut-MEK5: 3; MEKK3 PB1 HTS: 105

What do the screens show for `COC(=O)c1ccc(C2/C(=C(\O)c3ccc4c(c3)OCCO4)C(=O)C(=O)N2c2nnc(C)s2)cc1` (configuration not stated)?
T cruzi repl: -7; NS3 helicase inh: 13; FID counter: -42; MEKK2 WT-MEK5: 105; MEKK2 mut-MEK5: 1; MEKK3 PB1 HTS: 100

Results for Cn1c(-c2ccccc2)c(C(=O)CCl)c2ccccc21 ?
T cruzi repl: 71*; NS3 helicase inh: -7; FID counter: -7; MEKK2 WT-MEK5: 89; MEKK2 mut-MEK5: -4; MEKK3 PB1 HTS: 86

How did COc1ccccc1/C=C\C(=O)NCC(=O)N/N=C(/C)c1cccc([N+](=O)[O-])c1 do in these assays?
T cruzi repl: 5; NS3 helicase inh: -9; FID counter: -20; MEKK2 WT-MEK5: 99; MEKK2 mut-MEK5: 6; MEKK3 PB1 HTS: 101

Results for Cc1ccc2c(CC(=O)Nc3cccc(S(=O)(=O)N4CCOCC4)c3)coc2c1 ?
T cruzi repl: -7; NS3 helicase inh: -5; FID counter: -19; MEKK2 WT-MEK5: 107; MEKK2 mut-MEK5: -2; MEKK3 PB1 HTS: 105

What do the screens show for `O=C(NC(Nc1nc2ccc([N+](=O)[O-])cc2s1)(C(F)(F)F)C(F)(F)F)c1cccnc1`?
T cruzi repl: 56*; NS3 helicase inh: 3; FID counter: -3; MEKK2 WT-MEK5: 104; MEKK2 mut-MEK5: 19; MEKK3 PB1 HTS: 93

What do the screens show for `CC(=O)Nc1cccc(NC(=O)c2csc(C)c2)c1`?
T cruzi repl: 14; NS3 helicase inh: 6; FID counter: -3; MEKK2 WT-MEK5: 110; MEKK2 mut-MEK5: 8; MEKK3 PB1 HTS: 103

What do the screens show for `Oc1oc(-c2cccc3ccccc23)nc1/C=N/c1nccs1`?
T cruzi repl: -14; NS3 helicase inh: 23; FID counter: -25; MEKK2 WT-MEK5: 104; MEKK2 mut-MEK5: 1; MEKK3 PB1 HTS: 130*

What do the screens show for `Clc1cc(Cl)cc(C2=NCCC(c3ccccc3)O2)c1` (configuration not stated)?
T cruzi repl: -8; NS3 helicase inh: -36; FID counter: -1; MEKK2 WT-MEK5: 106; MEKK2 mut-MEK5: 0; MEKK3 PB1 HTS: 107

Results for Fc1ccc(Nc2c3c(nc4ccccc24)CCC3)cc1 ?
T cruzi repl: 58*; NS3 helicase inh: 3; FID counter: 4; MEKK2 WT-MEK5: 112; MEKK2 mut-MEK5: 4; MEKK3 PB1 HTS: 104

How did Cn1ccnc1SCC(=O)c1ccc2ccccc2c1 do in these assays?
T cruzi repl: -3; NS3 helicase inh: 13; FID counter: -1; MEKK2 WT-MEK5: 96; MEKK2 mut-MEK5: -5; MEKK3 PB1 HTS: 94

Results for CCOC(=O)CSc1nc(C)cc(C)c1C#N ?
T cruzi repl: -11; NS3 helicase inh: -3; FID counter: -1; MEKK2 WT-MEK5: 100; MEKK2 mut-MEK5: 1; MEKK3 PB1 HTS: 98

Results for CC(=O)N=c1sc2c3ccccc3ccc2n1C ?
T cruzi repl: 66*; NS3 helicase inh: -1; FID counter: -3; MEKK2 WT-MEK5: 94; MEKK2 mut-MEK5: 0; MEKK3 PB1 HTS: 90

Results for CCOc1cc(OCC)cc(C(=O)NCc2ccco2)c1 ?
T cruzi repl: -1; NS3 helicase inh: 1; FID counter: -6; MEKK2 WT-MEK5: 103; MEKK2 mut-MEK5: 15; MEKK3 PB1 HTS: 105

How did Cc1nc2c3cc(Cl)ccc3n(CCN3CCCCC3)c2s1 do in these assays?
T cruzi repl: 18; NS3 helicase inh: 4; FID counter: 39*; MEKK2 WT-MEK5: 95; MEKK2 mut-MEK5: 2; MEKK3 PB1 HTS: 102

How did CC(C)c1cc(C(C)C)c(S(=O)(=O)N2c3ccccc3[C@@]3(Br)C[C@H]4C(=O)N[C@@H](Cc5ccccc5)C(=O)N4[C@@H]23)c(C(C)C)c1 do in these assays?
T cruzi repl: 55*; MEKK2 WT-MEK5: 92; MEKK2 mut-MEK5: 2; MEKK3 PB1 HTS: 102

Results for CC(C)(C)NCC(O)CON=C1c2ccccc2-c2ccccc21 (configuration not stated) ?
T cruzi repl: 24; NS3 helicase inh: -37; FID counter: 45*; MEKK2 WT-MEK5: 106; MEKK2 mut-MEK5: -6; MEKK3 PB1 HTS: 91

Results for CCCNc1nc2nc3ccccn3c(=O)c2cc1C(=O)NCCN1CCOCC1 ?
T cruzi repl: 9; NS3 helicase inh: 7; FID counter: 40*; MEKK2 WT-MEK5: 96; MEKK2 mut-MEK5: -4; MEKK3 PB1 HTS: 94

What do the screens show for `Cc1cc2oc(=O)c(CC(=O)NCCCN(C)C)c(C)c2c2occ(C(C)(C)C)c12`?
T cruzi repl: 59*; NS3 helicase inh: -41; FID counter: 37*; MEKK2 WT-MEK5: 118; MEKK2 mut-MEK5: 1; MEKK3 PB1 HTS: 98

How did CCc1ccc2[nH]c(=O)c(CN(Cc3ccccc3OC)C(=O)Nc3ccccc3OC)cc2c1 do in these assays?
T cruzi repl: 62*; NS3 helicase inh: 4; FID counter: -3; MEKK2 WT-MEK5: 94; MEKK2 mut-MEK5: -1; MEKK3 PB1 HTS: 94

How did Cc1cc(OCC(=O)NCCc2ccc(Cl)cc2)c2c(C)cc(=O)oc2c1 do in these assays?
T cruzi repl: 15; NS3 helicase inh: -11; FID counter: -9; MEKK2 WT-MEK5: 105; MEKK2 mut-MEK5: 0; MEKK3 PB1 HTS: 107

Results for CC1CCN(S(=O)(=O)c2ccc(NC(=O)c3ccccc3F)cc2)CC1 ?
T cruzi repl: -1; NS3 helicase inh: -8; FID counter: -19; MEKK2 WT-MEK5: 101; MEKK2 mut-MEK5: 1; MEKK3 PB1 HTS: 105
